A selection: hits, their analogues and other compounds. The true share with any hit is near 5.8%.
Pf Dd2 growth: blocks growth of Plasmodium falciparum Dd2 parasites. P. falciparum Dd2 growth, SYBR Green, 72 h; hits give low values. activity change, % at 10 µM. 2.3% of 94,000 active. AID 1159554; in the data active = activity change below about -80%; inconclusive = no clear call, values can overlap the other calls
IDH1 R132H inh: blocks human IDH1 R132H reductase activity. 0.18% of 70,000 active. diaphorase/resazurin fluorescence, 60 min. AID 624101. O75874. inhibition, % at 10 µM; in the data active = inhibition above about 34%; inconclusive = no clear call, values can overlap the other calls; inactive = below about 11%;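 note: 0% = DMSO and 100% = no enzyme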
KDM4C inh: KDM4C (human) demethylase inhibition. GST-KDM4C 2-372, H3K9me3 peptide, LANCE TR-FRET. inhibition, % at 12.5 µM. 0.15% of 96,000 active. AID 720574. Q9H3R0;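 active = mean replicate inhibition above about 25%, with at least 55% of replicates also reaching it, limit read from the data, passing the limit was not always enough; inconclusive = only one of those two conditions met; inactive = neither condition met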
Target sequence (Q9H3R0 2-372 limits assumed): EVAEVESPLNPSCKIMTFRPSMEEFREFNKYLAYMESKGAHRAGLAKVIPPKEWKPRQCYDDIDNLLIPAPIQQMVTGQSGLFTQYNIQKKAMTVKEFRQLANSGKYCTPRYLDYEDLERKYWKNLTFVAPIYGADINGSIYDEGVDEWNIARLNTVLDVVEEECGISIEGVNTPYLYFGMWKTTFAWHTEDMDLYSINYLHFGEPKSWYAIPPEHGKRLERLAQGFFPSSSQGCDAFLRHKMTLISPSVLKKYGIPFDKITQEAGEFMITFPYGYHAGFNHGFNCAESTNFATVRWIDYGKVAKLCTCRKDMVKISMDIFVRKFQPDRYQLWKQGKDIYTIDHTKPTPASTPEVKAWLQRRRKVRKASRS
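Assay system: GST-GASC-1 enzyme fragment 2-372 | Amount: 10 nM enzyme | Medium: HEPES buffer, pH 7.5, plus ascorbate | Reagent: H3K9me3 peptide substrate, Fe(II), 2-oxoglutarate | Doses: Single-point compound screen | Incubation: 30 min demethylation and 1 h detection at room temperature | Measured by: LANCE TR-FRET, excitation 340 nm, emissions 618 and 671 nm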
T cruzi growth-1: T. cruzi proliferation inhibition; T. cruzi beta-gal in NIH3T3, GalScreen luminescence, 90 h; inhibition, % at 8.34 µM; 5.9% of 77,000 active; AID 624255;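 active = mean inhibition above about 93%, with at least 55% of replicates each passing it, limit read from the data, passing the limit was not always enough; inconclusive = only one of those two conditions holds; inactive = neither condition holds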
T cruzi growth-2: blocks T. cruzi growth in NIH3T3 host cells | T. cruzi beta-gal in NIH3T3, GalScreen luminescence, 90 h | inhibition, % at 8.35 µM | 72% of 5,600 active | shares compounds with T cruzi growth-1;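 active = mean replicate inhibition above about 95% and at least 55% of replicates individually reaching it, limit read from the data; inconclusive = only one of the two criteria is met; inactive = neither criterion is met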
T cruzi growth-3: blocks T. cruzi growth in NIH3T3 host cells | inhibition, % at 2.09 µM | 21% of 5,600 active | T. cruzi beta-gal in NIH3T3, GalScreen luminescence, 90 h | shares compounds with T cruzi growth-1;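 active = mean inhibition above about 95%, with at least 55% of replicates also reaching it, limit read from the data; inconclusive = meets just one of the two conditions; inactive = meets neither condition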;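 note: plate controls were neutral control median for no effect and positive control median for full effect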
NIH3T3 tox: kills mouse NIH/3T3 fibroblasts | AID 651742 | cytotoxicity (signal decrease), % at 8.35 µM | shares compounds with T cruzi growth-1 | 14% of 5,600 active | NIH/3T3 viability, CellTiter-Glo ATP luminescence, 90 h;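 active = mean signal decrease across replicates above about 35% based on untreated-well scatter, with enough replicates individually passing, limit read from the data; inconclusive = no rule stated though some were filed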;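 note: 0% = median of neutral control wells and 100% = median of positive control wells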
NIH3T3 tox 2: kills mouse NIH/3T3 fibroblasts | shares compounds with T cruzi growth-1 | NIH/3T3 viability, CellTiter-Glo ATP luminescence, 90 h | inhibition, % at 24.9 µM | 56% of 5,600 active;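 active = mean loss of cell viability signal at or above a set limit, and enough replicates individually reaching it; inconclusive = meets only the mean limit or only the replicate share; inactive = meets neither condition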;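 note: 0% = median of neutral control wells and 100% = median of positive control wells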
An asterisk follows results filed as active.

What do the screens show for `COCC#Cc1ccc([C@H]2[C@@H](CO)N3CCCCN(Cc4cccnc4)C[C@@H]23)cc1`?
Pf Dd2 growth: -8; KDM4C inh: -1; T cruzi growth-1: 101*; T cruzi growth-2: 88; T cruzi growth-3: 81; NIH3T3 tox: -17; NIH3T3 tox 2: 4

How did C[C@@H]1CN([C@@H](C)CO)C(=O)c2cc(C#CCN(C)C)cnc2O[C@@H]1CN(C)Cc1ccc(-c2ccccc2)cc1 do in these assays?
KDM4C inh: 8; T cruzi growth-1: 112*; T cruzi growth-2: 110*; T cruzi growth-3: 107*; NIH3T3 tox: 47*; NIH3T3 tox 2: 105*

What do the screens show for `C[C@@H]1CCCCO[C@H](CN(C)CC2CCCCC2)[C@H](C)CN([C@H](C)CO)C(=O)c2cc(NC(=O)Nc3ccccc3)ccc2O1`?
Pf Dd2 growth: inconclusive; KDM4C inh: -2; T cruzi growth-1: inconclusive; T cruzi growth-2: 102*; T cruzi growth-3: 90; NIH3T3 tox: 28; NIH3T3 tox 2: 105*

How did C[C@@H]1CN([C@H](C)CO)C(=O)c2cc(NC(=O)Nc3cccc4ccccc34)ccc2O[C@H]1CN(C)Cc1ccc(Cl)c(Cl)c1 do in these assays?
Pf Dd2 growth: 15; IDH1 R132H inh: 0; KDM4C inh: -2; T cruzi growth-1: 102*; T cruzi growth-2: 102*; T cruzi growth-3: 96*; NIH3T3 tox: 43*; NIH3T3 tox 2: 29*

What do the screens show for `N#C[C@H]1[C@@H](c2ccccc2)[C@@H](CO)N1C(=O)Cc1ccccc1`?
Pf Dd2 growth: 1; IDH1 R132H inh: 0; KDM4C inh: -1; T cruzi growth-1: 102*; T cruzi growth-2: 1; T cruzi growth-3: 6; NIH3T3 tox: -12; NIH3T3 tox 2: -12

Results for C[C@@H]1CN([C@@H](C)CO)S(=O)(=O)c2ccc(/C=C/c3ccccc3)cc2O[C@@H]1CN(C)C(=O)NC1CCCC1 ?
Pf Dd2 growth: -20; IDH1 R132H inh: 1; KDM4C inh: -2; T cruzi growth-1: inconclusive; T cruzi growth-2: 102*; T cruzi growth-3: 82; NIH3T3 tox: 3; NIH3T3 tox 2: 26*

What do the screens show for `C[C@@H]1CN([C@H](C)CO)C(=O)c2cc(C3=CCCCC3)cnc2O[C@H]1CN(C)C(=O)Cc1cccnc1`?
Pf Dd2 growth: -8; KDM4C inh: 0; T cruzi growth-1: 60

How did C[C@@H]1CCCCO[C@@H](CN(C)C)[C@H](C)CN([C@H](C)CO)C(=O)c2cc(NC(=O)CCCCCC(=O)Nc3ccccc3N)ccc2O1 do in these assays?
Pf Dd2 growth: 43; KDM4C inh: 0; T cruzi growth-1: 73

How did COc1cccc(-c2ccc([C@H]3[C@H]4CN(CC5CCOCC5)CCCCN4[C@H]3CO)cc2)c1 do in these assays?
Pf Dd2 growth: -15; T cruzi growth-1: 104*; T cruzi growth-2: 74; T cruzi growth-3: 23; NIH3T3 tox: 3; NIH3T3 tox 2: 58*

What do the screens show for `C[C@@H]1CCCCO[C@H](CN(C)C(=O)Nc2ccc3c(c2)OCO3)[C@H](C)CN([C@@H](C)CO)C(=O)c2cc(NC(=O)NC3CCCCC3)ccc2O1`?
Pf Dd2 growth: -73; KDM4C inh: 3; T cruzi growth-1: 64

How did Cc1cc(N(CC(=O)Nc2ccc3c(c2)OCCO3)S(C)(=O)=O)ccc1Br do in these assays?
IDH1 R132H inh: 0

What do the screens show for `C[C@@H]1CCCCO[C@H](CN(C)S(=O)(=O)c2cccs2)[C@H](C)CN([C@@H](C)CO)C(=O)c2cc(NC(=O)Nc3ccccc3)ccc2O1`?
KDM4C inh: -2; T cruzi growth-1: 99*; T cruzi growth-2: 101*; T cruzi growth-3: 29; NIH3T3 tox: 1; NIH3T3 tox 2: 30*

How did COc1cccc(S(=O)(=O)Nc2ccc3c(c2)C(=O)N(C)C[C@H](OC)[C@@H](C)CN[C@@H](C)CO3)c1 do in these assays?
Pf Dd2 growth: 4; IDH1 R132H inh: 1; KDM4C inh: 0; T cruzi growth-1: 0

Source: PubChem BioAssay
